Test system: MS2 coat protein
Test: apparent Kd, MS2 coat protein; higher = weaker binding; RNA-MaP array; FMN 200 µM where present
Summary of the method: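 Green signal was scaled to red-channel RNA signal and control-cluster median Fmax, and the apparent Kd was taken as the median of filtered per-cluster binding-curve fits. The binding series used SNAP-549-labelled MS2 coat protein from 0.7 or 1.5 nM, doubling to 3 µM, on designs transcribed by stalled E. coli RNA polymerase on Illumina sequencing-chip clusters. Each series ran without and then with constant ligand in 100 mM Tris-HCl pH 7.5, 80 mM KCl, 4 mM MgCl2, BSA, DTT, yeast tRNA and Tween-20.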

[1] = designed as: OFF switch for flavin mononucleotide, no ligand
[2] = ligand present: flavin mononucleotide, designed as: OFF switch for flavin mononucleotide
[3] = designed as: ON switch for flavin mononucleotide, no ligand
[4] = ligand present: flavin mononucleotide, designed as: ON switch for flavin mononucleotide

Row | Sequence | apparent Kd [1] [nM] | apparent Kd [2] [nM] | apparent Kd [3] [nM] | apparent Kd [4] [nM]
1 | UUUAUAAUAAGAUCAAUUAAUUAACAUGAGGAUCACCCAUGUGAGGAUAUCAGCUCGUGUAGAGCUGAGAAGGCACAAUAUAAG | 43.8 | 69.3 |  | 
2 | GGAUGAGAAACUCAUCCAUAACGAACAUGAGGAUCACCCAUGUAGGAUAUGCUACUCAAAGAGUAGCAGAAGGACAUGUGUCUU | 29.6 | 144 |  | 
3 | UCGGACGUCGUAGGAUAUGUAGGAUAUUCCUACAUGAGGAUCACCCAUGUUGACAUGGAAGAAGGACAGAAGGACGAUGUCCAU |  |  | 192 | 4.7
4 | AGCAGACGAGGAUAUGAUAAAGAUCACAUGAGGAUCACCCAUGUACGCAGGAUACUGCGAUCAGAAGGCGUCUGCU | 13 | 13.8 |  | 
5 | CCGCUCGAGCAGAAGGCAAUGAGGGUUAUACAUUGAGGAUAUGCUACGUACGUGGUACAUGAGGAUCACCCAUGUAGCCUAUCU |  |  | 788 | 93.4
6 | UUUCCCUGGCAAGGAUAUCCUGUGCGGUUCCGGCUCGUGUCUGUUACAUGAGGAUCACCCAUGUGGGAGAAGGUGCCUGUGGCU | 53.2 | 232 |  | 
7 | AAUAUAAGAGCUGGACUCUAAAGAACAUGAGGAUCACCCAUGUAGGAUAUCAGCACGAUAAGUGCUGAGAAGGACAACCAGCUC | 14.1 | 14.6 |  | 
8 | GGAUUUCCUGAGGAUAUUGUAUCACCUGAUUGAUAAGAAGGCAGAACAUGAGGAUCACCCAUGUGGGUAUUCGG | 92.9 | 88.4 |  | 
9 | UGAGCUUGUGUGAGGAUAUGAGUUCGGAAAUGAGCUUAGAAGGCACAUGAGGAUCACCCAUGUAAGCGAGUUCG | 72.2 | 74.7 |  | 
10 | AGCUAUUAAUCAGGAUAUAGGGACAUGAGGAUCACCCAUGUGUACAUGAUAAAAUGUGAUCACGUCUAGAAGGGAUUACUAACA |  |  | 77 | 79.8
11 | CAGCCCUGAGGAUAUCCAUCCUUGUACAUGAGGAUCACCCAUGUUUUCCUCUGGGCUUUUGGAGAAGGCAGGUAUC | 78.3 | 82.3 |  | 
12 | ACGUUUUAUGCAGGAUAUUGAAAUUUAUUACAACAAGAAGGGCAAUACAUGAGGAUCACCCAUGUCAGCAUGGUAUUAAAGUUC | 18 | 16.1 |  | 
13 | CAGCGCUGUCGAGAGGAUAUGCGGUGAUGGACAUGAGGAUCACCCAUGUUAGCGAUAGCAUUACGGUAGAAGGCUCUACAGCUGC |  |  | 239 | 14.2
14 | GAUCAACAUGAGGAUCACCCAUGUCAGGAUAUGAUACUAUGUACUUCGGUACAUAGUAUCAGAAGGGACAGAUC | 122 | 296 |  | 
15 | GUGGUACAUGAGGAUCACCCAUGUUAGGAUAUCGCGUGAGGUUUUGCUUCCGCGCGCGCGAGAAGGGACGUCUU | 28.3 | 23.9 |  | 
16 | CCAGAGAUAUGAGGAUAUCGAGUGGAAUACACUCGAGAAGGCAUGUGAAUACAUGAGGAUCACCCAUGUGAUCAAUACUCUGGA |  |  | 171 | 32.6
17 | CAGUACUGAGGAUAUACAUGAGGAUCACCCAUGUGCUUUAGCUAGGAUACUAGCAUUAGUAGAAGGCAGUACUG | 12.3 | 21.5 |  | 
18 | UUCAUUAACAUGAGGAUCACCCAUGUUGGCCAGUCUCACACCAGAAGGCACGUUGAGCACAACAGUGAGGAUAUGGGUGACAUA |  |  | 286 | 52.9
19 | UACCUGAGGCCAAGCUUUAGGUAUACAUGAGGAUCACCCAUGUAGGAUAUGGUAGGCUUUGCUUACCAGAAGGACAUGUUAAUU | 19 | 64.9 |  | 
20 | AUCAGCUCGUCAGGAUAUUCGUCACUGCGUCAGCAGUGUGGUAAGAUCACAUGAGGAUCACCCAUGUAGAAGGGACGAGCUGAU | 8.23 | 19.2 |  | 
21 | CGCUAGGAUGGGUCUAAUGGACCACAGGAUAUGCUUGUACAUGAGGAUCACCCAUGUAAUAUUGUGCAGAAGGGUGGAUUCACG |  |  | 54.8 | 8.27
22 | AGGCGACAUGAGGAUCACCCAUGUGAGGAUAUCGAACUCAACUGAGGAGAGAGUAAGGCGAGAAGGCACACAGU | 22.1 | 36.4 |  | 
23 | AAUUUAAUACAUGAGGAUCACCCAUGUAAAUUAAUUAAGAUCAAGGAUAUCAGCUCGUUUAGAGCUGAGAAGGUGAUCACAUGU |  |  | 343 | 97
